In general, inhibition refers to the relative decrease from the control value, in per cent.

The results in this text go back to ChEMBL document CHEMBL1156678, “A new class of analgesic agents toward prostacyclin receptor inhibition: synthesis, biological studies and QSAR analysis of 1-hydroxyl-2-substituted phenyl-4,4,5,5-tetramethylimidazolines” (Eur J Med Chem, 2008).

Series [1] relates to Mus musculus. As to the kind of experiment: Thrombotic toxicity in ICR mouse assessed as tail bleeding time at 1.3 mmol/kg, ip after 15 mins. It is filed as organism-based. The conditions noted are these: in vivo, 0.25 h. Summed up: (§1)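 Male ICR mice (25 ± 2 g) were kept one day on a 12/12 h light/dark cycle at 21 ± 2 °C. Each received a single i.p. dose of 1.30 mmol/kg in saline/DMSO/Tween-80 (0.2/0.01/0.02 ml), or the solvent only. The restrained mouse had 1 mm cut from the tail before dosing and at 5, 15, 30 and 60 min. Bleeding time (s) is reported as mean ± SD.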

The subject of series [2] is Mus musculus. As to the kind of experiment: Analgesic activity in ICR mouse assessed as pain threshold variation at 0.0013 mmol/kg, ip after 150 mins by tail flick test relative to control. It is filed as functional. Summed up:
(§2)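 Male ICR mice (25 ± 2 g), kept on a 12/12 h light/dark cycle at 21 ± 2 °C for one day before use. Each received a single i.p. injection in 0.2 ml saline + 0.01 ml DMSO + 0.02 ml Tween-80. Vehicle-only mice served as controls. Basal tail-flick threshold was measured four times (BPT). Thresholds were then read every 30 min for 150 min. PTV = (post-dose threshold − BPT)/BPT. n = 10, x ± SD.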
Background: Thermal pain tests record how soon the animal reacts.

Series [3] deals with Mus musculus. As to the kind of experiment: Analgesic activity in ICR mouse assessed as pain threshold variation at 0.0013 mmol/kg, ip after 30 mins by tail flick test relative to control. Format: functional. The essentials:
as §2

Series [4] deals with Mus musculus. Description: Analgesic activity in ICR mouse assessed as pain threshold variation at 0.0013 mmol/kg, ip after 90 mins by tail flick test relative to control. It is filed as functional. Summed up: as §2
In series [5] the test system is Mus musculus. As to the kind of experiment: Thrombotic toxicity in ICR mouse assessed as tail bleeding time at 1.3 mmol/kg, ip after 60 mins. Format: organism-based. Particulars: in vivo, 1 h. Summed up:
as §1

Series [6] concerns Mus musculus. As to the kind of experiment: Analgesic activity in ICR mouse assessed as pain threshold variation at 0.13 mmol/kg, ip after 120 mins by tail flick test. It is filed as functional. The essentials:
as §2

Series [7] is described as follows: Cardiovascular toxicity in rat aorta assessed as inhibition of noradrenaline-induced vasoconstriction at 5 mM relative to control. Format: tissue-based. Particulars: isolated rat aorta. The essentials: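 Rat aortic strips were contracted with noradrenaline, washed, stabilized for 30 min, and contracted again. At peak contraction, compound was added (final 5 × 10^-3 M) or vehicle alone. The relaxant response was recorded as percentage inhibition of the contraction.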

Series [8] deals with Mus musculus. As to the kind of experiment: Analgesic activity in ICR mouse assessed as pain threshold variation at 0.013 mmol/kg, ip after 30 mins by tail flick test relative to control. It is filed as functional. Summed up:
as §2

In series [9] the test system is Mus musculus. Description: Analgesic activity in ICR mouse assessed as pain threshold variation at 0.13 mmol/kg, ip after 60 mins by tail flick test relative to control. It is filed as functional. The essentials:
as §2

Series [10] concerns Mus musculus. Description: Thrombotic toxicity in ICR mouse assessed as tail bleeding time at 1.3 mmol/kg, ip after 5 mins. It is filed as organism-based. Particulars: in vivo. Summed up:
as §1

Series [11] concerns Mus musculus. As to the kind of experiment: Analgesic activity in ICR mouse assessed as pain threshold variation at 0.0013 mmol/kg, ip after 120 mins by tail flick test relative to control. It is filed as functional. Summed up:
as §2

In series [12] the test system is Mus musculus. As to the kind of experiment: Analgesic activity in ICR mouse assessed as pain threshold variation at 0.013 mmol/kg, ip after 90 mins by tail flick test relative to control. It is filed as functional. Summed up:
as §2

Series [13] concerns Mus musculus. Description: Analgesic activity in ICR mouse assessed as pain threshold variation at 0.013 mmol/kg, ip after 60 mins by tail flick test relative to control. Format: functional. The essentials:
as §2

The test system of series [14] is Mus musculus. As to the kind of experiment: Analgesic activity in ICR mouse assessed as pain threshold variation at 0.013 mmol/kg, ip after 150 mins by tail flick test relative to control. Format: functional. The essentials:
as §2

In series [15] the test system is Mus musculus. As to the kind of experiment: Analgesic activity in ICR mouse assessed as pain threshold variation at 0.13 mmol/kg, ip after 90 mins by tail flick test relative to control. Format: functional. The essentials:
as §2

The subject of series [16] is Mus musculus. As to the kind of experiment: Thrombotic toxicity in ICR mouse assessed as tail bleeding time at 1.3 mmol/kg, ip after 30 mins. It is filed as organism-based. The conditions noted are these: in vivo, 0.5 h. Summed up:
as §1

Series [17] concerns Mus musculus. As to the kind of experiment: Analgesic activity in ICR mouse assessed as pain threshold variation at 0.13 mmol/kg, ip after 150 mins by tail flick test. It is filed as functional. Summed up:
as §2

Series [18] concerns Mus musculus. Description: Analgesic activity in ICR mouse assessed as pain threshold variation at 0.0013 mmol/kg, ip after 60 mins by tail flick test relative to control. It is filed as functional. The essentials:
as §2

Series [19] has as its system Mus musculus. As to the kind of experiment: Analgesic activity in ICR mouse assessed as pain threshold variation at 0.013 mmol/kg, ip after 120 mins by tail flick test relative to control. Format: functional. The essentials: as §2
Series [20] has as its system Mus musculus. As to the kind of experiment: Analgesic activity in ICR mouse assessed as pain threshold variation at 0.13 mmol/kg, ip after 30 mins by tail flick test relative to control. Format: functional. The essentials: as §2

As to `CC1(C)N=C(c2ccc(Cl)cc2)N(O)C1(C)C`, the Activity in the series with Mus musculus [1] stood at 119 s; in the series with Mus musculus [2] it was 42.74%; with Mus musculus [3], 24.97%; in the series on Mus musculus [4], 32.13%; in the series on Mus musculus [5], 119 s; in the series on Mus musculus [6] it was 74.74%. The Activity amounted to 39.87% with Mus musculus [8]; 70.21% with Mus musculus [9]; 117 s in the series on Mus musculus [10]; 31.55% in the series on Mus musculus [11]; 50.88% in the series on Mus musculus [12]; 47.25% with Mus musculus [13]. Also, the Activity was determined as 62.76% in the series with Mus musculus [14]; 75.61% in the series on Mus musculus [15]; 117 s in the series with Mus musculus [16]; 88.42% in the series with Mus musculus [17]; 30.02% in the series with Mus musculus [18]; 50% in the series on Mus musculus [19]. Also, the Activity with Mus musculus [20] is given as 63.85%. For the same compound, the inhibition at 5000 µM in series [7] turned out to be 23.8%.
For the compound `CC1(C)N=C(c2ccc(Br)cc2)N(O)C1(C)C`, the Activity with Mus musculus [1] turned out to be 119 s; in the series with Mus musculus [2], 26.57%; in the series on Mus musculus [3], 11.32%; in the series with Mus musculus [4], 34.49%; with Mus musculus [5], 120 s; with Mus musculus [6], 75.77%. Also, the Activity turned out to be 19.33% in the series on Mus musculus [8]; 89.78% with Mus musculus [9]; 118 s in the series with Mus musculus [10]; 31.87% in the series with Mus musculus [11]; 53.75% in the series on Mus musculus [12]; 68.89% in the series with Mus musculus [13]. The Activity with Mus musculus [14] was 47.7%; in the series on Mus musculus [15] it was 75.18%; in the series with Mus musculus [16], 118 s; with Mus musculus [17], 70.19%; in the series with Mus musculus [18], 43.9%; in the series with Mus musculus [19] it was 52.98%. In addition, the Activity with Mus musculus [20] stood at 29.02%. For the same compound, in series [7], the inhibition at 5000 µM is 18.4%.
Consider `CC1(C)N=C(c2ccccc2F)N(O)C1(C)C`, for which the Activity with Mus musculus [1] was determined as 117 s; in the series on Mus musculus [2], 47.03%; in the series on Mus musculus [3] it was 27.64%; in the series with Mus musculus [4], 36.96%; in the series on Mus musculus [5], 119 s; in the series with Mus musculus [6], 75.97%. Moreover, the Activity in the series with Mus musculus [8] was 45.44%; with Mus musculus [9], 72.72%; in the series on Mus musculus [10] it was 117 s; in the series on Mus musculus [11], 37.8%; in the series with Mus musculus [12], 54%; with Mus musculus [13], 53.11%. In addition, the Activity with Mus musculus [14] is 69.89%; in the series on Mus musculus [15], 73.25%; in the series with Mus musculus [16], 119 s; with Mus musculus [17], 90.94%; in the series with Mus musculus [18], 36.02%; in the series with Mus musculus [19], 56.97%. The Activity in the series with Mus musculus [20] is on record as 66.15%. In series [7], the inhibition at 5000 µM was 22.7%.
